Bioassay records from PubChem.
In the library only some 1.2% were active in any assay of this set; here they are far more common.
Furin inhibitor – blocks human furin protease activity; P09958; purified furin, fluorogenic substrate cleavage; inhibition, % at 20 µM or 30 µM; actives 0.061% (n = 220,000); AID 463115; in the data active means inhibition above about 25%
FXIIa inh – inhibitors of human coagulation factor XIIa; P00748; purified FXIIa, Boc-QGR-AMC fluorogenic substrate, 2 h; inhibition, % at 5 µM; actives 0.3% (n = 220,000); AID 800; in the data active means inhibition above about 40%;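 further: 0% = enzyme with no compound and 100% = blank without enzyme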
KLK5 inh – inhibitors of human kallikrein 5 | Q9Y337 | inhibition, % at 5 µM | recombinant hK5, fluorogenic AMC substrate cleavage | actives 0.59% (n = 210,000);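 active means inhibition of 40% or more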;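 further: 0% = enzyme controls without compound and 100% = no-enzyme blanks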
Target sequence (Q9Y337 67-293 limits assumed): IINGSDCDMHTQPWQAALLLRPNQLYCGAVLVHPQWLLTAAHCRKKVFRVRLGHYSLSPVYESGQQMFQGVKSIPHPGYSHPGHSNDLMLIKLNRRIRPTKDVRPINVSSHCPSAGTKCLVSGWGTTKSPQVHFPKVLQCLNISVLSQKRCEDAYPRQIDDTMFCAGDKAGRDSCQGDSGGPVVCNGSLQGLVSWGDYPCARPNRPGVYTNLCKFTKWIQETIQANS
PERK inh – blocks human PERK kinase; Q9NZJ5; CHO PERK-DD fusion, SEAP luminescence translation reporter; inhibition, % at 5.6 µM; actives 0.17% (n = 220,000);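 active means inhibition above the mean inhibition of all tested compounds plus 3 SD, set separately per screening campaign, cut at about 2.9% in these data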;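 further: PERK kinase domain activated by AP20187 dimerizer at 100 nM; 0% = DMSO with dimerizer and 100% = rapamycin at 8.4 µM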
Thrombin inh – thrombin (human) inhibition | P00734 | alpha-thrombin, Boc-VPR-AMC fluorogenic substrate cleavage | inhibition, % at 5 µM | actives 0.26% (n = 220,000) | AID 1046;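 active means inhibition at or above 40%; inactive means inhibition below 40%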;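 further: 0% = enzyme with no compound and 100% = wells without enzyme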
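Material: Human alpha-thrombin protein | Buffer or medium: pH 7.5 Tris-saline with Tween 20 | Reagent: Boc-VPR-AMC substrate, 15 µM final | Schedule: Reaction at ambient temperature | Detection: AMC fluorescence at 355 nm excitation and 460 nm emission | Evaluation: Percent inhibition scaled between no-compound controls and no-enzyme blanks | Controls: no-compound enzyme wells and no-enzyme blanks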
FXIa inh – factor XIa (human) inhibition; P03951; purified FXIa, Boc-Glu-Ala-Arg-AMC fluorogenic substrate; inhibition, % at 5 µM; actives 0.14% (n = 220,000); AID 798;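 active means inhibition of at least 40%; inactive means inhibition below 40%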;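 further: fluorescence of freed AMC excited at 355 nm; 0% = enzyme without compound and 100% = no enzyme blank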
The depositor's hits bear a star; x = no result given.

SMILES | Furin inhibitor | FXIIa inh | KLK5 inh | PERK inh | Thrombin inh | FXIa inh
CC(=O)C1C(c2ccccc2)c2c(noc2C)CC1(C)O (stereo not given) | 19 | 8 | 2 | 3.2* | -10 | 3
CCOc1ccc(OCC)c(NC(=O)C2CCCN(S(=O)(=O)c3cnc[nH]3)C2)c1 (stereo not given) | -36 | 5 | 11 | 1 | 40* | 9
COc1cc(N2CCCC2)c(OC)cc1/C=C(/C#N)c1ccc(Br)cc1 | 5 | 5 | 50* | -1 | 10 | 8
COCCNC(=O)Cn1nc(C(F)(F)F)cc1C | -4 | 11 | 44* | 0 | 104* | 13
O=C(O)CNC(=O)CC12CC3CC(CC(C3)C1)C2 | -14 | 17 | 1 | 0 | 1 | -8
CC(C)Sc1nc(SCC(=O)NCc2ccco2)c2c3c(sc2n1)COC(C)(C)C3 | -22 | 14 | 55* | -1 | 32 | 7
C=CCN(C(=O)COc1ccccc1)c1nnc(-c2ccncc2)s1 | 2 | 13 | -2 | 0 | 3 | 2
C=CCNC(=S)Nc1ccc(F)cc1F | -29 | 12 | -21 | 1 | 3 | 10
NS(=O)(=O)c1ccc(O)c(NC(=O)c2ccc([N+](=O)[O-])cc2)c1 | -20 | 5 | -7 | 1 | -4 | -3
CSCCC(NC(=O)c1cncc(Br)c1)C(=O)O (stereo not given) | -11 | 16 | 52* | 0 | 9 | -3
CCCC(=O)n1nc(-c2cccnc2)nc1NCc1ccccc1 | -20 | 10 | 2 | 1 | 100* | -2
CCc1nnc(NC(=O)CCC(=O)N2CCN(CCOc3ccc(C)cc3)CC2)s1 | -13 | 42* | 22 | -2 | 13 | 15
COc1ccccc1NC(=O)CSc1nnnn1C | -7 | 59* | 7 | 0 | -1 | 33
C/C(=N\OC(=O)c1ccc(F)cc1)c1nccs1 | -3 | 12 | -6 | 3.2* | -7 | 5
Clc1ccc(-c2cc(-c3nnc4n3CCCCC4)c3ccccc3n2)cc1 | -17 | 12 | -3 | -1 | -2 | 1
O=C(CSC1CC(=O)N(CCc2ccccc2)C1=O)Nc1ccc(Br)cc1 (stereo not given) | -21 | 17 | 42* | 0 | 5 | -2
COc1ccc(N2CC(C(=O)NC3=NCCS3)CC2=O)cc1 (stereo not given) | -9 | 2 | 1 | 0 | -11 | -5
CC(C)CC(NC(=O)C(CO)NC(=O)C1CCC(=O)N1)C(N)=O (stereo not given) | -20 | -1 | -9 | 1 | -26 | -11
Cn1cc([N+](=O)[O-])c(C(=O)NCc2ccco2)n1 | -7 | 9 | 1 | 3.8* | -4 | -3
O=C(CCc1ccccc1)Nc1ncc2c(n1)CCCC2=O | -6 | 20 | 4 | 0 | 2 | 7
CCC(=O)Nc1cccc(C(=O)OCc2cccc([N+](=O)[O-])c2)c1 | -15 | 27 | 68* | 0 | 41* | 27
CC1Cn2c(nnc2-c2ccccc2O)S1 (stereo not given) | -27 | 8 | -6 | 1 | -2 | 4
Cc1ccc(S(=O)(=O)N2CCOCC2)cc1C(=O)N1CCN(S(=O)(=O)c2cccs2)CC1 | -21 | 16 | 7 | 1 | 5 | 0
O=c1c2ccccc2nnn1CSc1nnc(COc2ccc(Cl)cc2)n1Cc1ccco1 | -30 | 19 | 48* | 0 | 1 | 1
O/N=C/c1ccc2ccccc2n1 | -1 | 3 | -2 | 0 | -1 | -1
SMILES | Furin inhibitor | FXIIa inh | KLK5 inh | PERK inh | Thrombin inh | FXIa inh
CC1CCCN(S(=O)(=O)c2coc(C(N)=O)c2)C1 (stereo not given) | -7 | 11 | -2 | 2 | -8 | 2
COCCOC(=O)C(CC(=O)O)NCc1ccco1 (stereo not given) | -16 | 5 | -6 | 4.0* | -3 | 5
C=CCc1ccc(OCCOc2cccc3ccc(C)nc23)c(OC)c1 | -8 | 16 | 5 | -1 | 2 | -10
COc1ccc(CNc2nc(-c3cccnc3)nn2C(C)=O)cc1 | -20 | 6 | 1 | 1 | 99* | -1
COCC(=O)n1nc(-c2ccc(Cl)cc2)nc1NCc1ccc(F)cc1 | -12 | 12 | -9 | 0 | 51* | 1
Cc1cc(/C=C\c2ccccc2)nc2ccccc12 | 2 | 24 | 50* | 0 | 6 | 32
Cc1ccc(C)c(-n2cc(CN3CCCN(C=O)CC3)c(-c3ccccc3)n2)c1 | -21 | 2 | x | 1 | -5 | -3
CCCC(C)NC(=O)Cc1ccccc1 (stereo not given) | -5 | 45* | 8 | 1 | 4 | 4
COc1ccccc1N1CCN(Cc2c[nH]c3ccccc23)CC1 | -18 | 8 | -4 | -1 | -1 | -2
Cc1cc(NC(=O)COC(=O)c2cccc(S(=O)(=O)N(C)C3CCCCC3)c2)no1 | 6 | 43* | 9 | -1 | 4 | 7
CCOC(=O)N1CCN(C(=O)c2ccc(OCC)cc2)CC1 | -38 | 8 | -7 | 1 | -31 | -3
CN(C)c1ccc(-c2nnn(CC(=O)NCc3ccc4c(c3)OCO4)n2)cc1 | -7 | 3 | -15 | 2 | 4 | 0
CC1(C)CC(=O)C=C(NCCO)C1 | -18 | 17 | -17 | 3.1* | 1 | 3
COC(=O)c1ccccc1NC(=O)CC(NCc1ccccc1)C(=O)O (stereo not given) | -2 | x | x | 0 | x | x
CN(C)S(=O)(=O)N1CCc2ccccc21 | -18 | 23 | 72* | 1 | 24 | 10
CCOC(=O)CSC1=C(C#N)C(c2ccc3c(c2)OCO3)CC(=O)N1 (stereo not given) | -20 | 7 | -5 | -1 | -2 | -1
Nc1ccnn1Cc1cccs1 | -12 | 43* | 79* | 1 | 22 | 8
COc1ccc(-c2[nH]ncc2CN(CC2CCC(=O)N2)C(C)C)cc1F (stereo not given) | -15 | 6 | -6 | -1 | 7 | -4
Cc1cc(=O)oc2cc(OCC(=O)NCc3ccco3)ccc12 | -28 | 14 | 42* | 1 | 19 | 3
CC(NC(=O)c1ccc(OC2CCN(Cc3ccccn3)CC2)cc1)c1ccccc1 (stereo not given) | -26 | 5 | x | 1 | -5 | -1
O=C(Cn1nnc(-c2ccncc2)n1)NCCc1ccccc1 | -21 | 9 | 48* | 1 | 10 | -2
Cc1cc(-c2ccco2)n(CC(=O)NCc2ccccc2)n1 | -37 | 7 | -3 | 1 | 2 | 10
Cc1onc(-c2ccccc2)c1C(=O)NCc1ccco1 | -23 | 13 | 6 | 0 | 0 | -1
